Shown are actives, neighbours in structure and some others; about 2.2% of the full set was active somewhere.
SMARCA2 activ = activators of SMARCA2 function; MG213 cells, MMTV-luciferase reporter, dexamethasone, overnight; activation, % at 9.1 µM; hit rate 1% among 370,000; in the data active means activation above about 7.8%;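 further: 0% = vehicle wells and 100% = reference activator wells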
NR2E3 ag-1 = agonists of human NR2E3 nuclear receptor. hit rate 0.35% among 360,000. CHO-S Gal4-NCOR/VP16-NR2E3 two-hybrid, luciferase. Q9Y5X4. inhibition of corepressor binding, % at 3.98 µM;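 active means inhibition above the mean of all tested compounds plus 3 SD, cut at about 70% in these data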;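 further: 0% = DMSO with NR2E3 transfected cells and 100% = cells lacking NR2E3 construct; higher means lower luciferase signal from less NR2E3 corepressor binding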
Target sequence (Q9Y5X4 whole entry, looked up, the tested form may be a part): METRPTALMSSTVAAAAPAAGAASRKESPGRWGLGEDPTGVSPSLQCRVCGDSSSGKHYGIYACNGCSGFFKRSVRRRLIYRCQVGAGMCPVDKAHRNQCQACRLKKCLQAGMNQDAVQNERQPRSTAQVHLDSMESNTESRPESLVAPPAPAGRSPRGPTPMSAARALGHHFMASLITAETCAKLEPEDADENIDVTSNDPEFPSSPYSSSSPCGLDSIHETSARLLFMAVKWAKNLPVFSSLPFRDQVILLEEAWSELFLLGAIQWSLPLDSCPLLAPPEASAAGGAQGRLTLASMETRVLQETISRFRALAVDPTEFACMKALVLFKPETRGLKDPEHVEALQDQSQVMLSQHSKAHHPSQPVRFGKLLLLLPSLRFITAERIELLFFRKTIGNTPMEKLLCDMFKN
GalR3 antag = antagonists of human GalR3; O60755; HEK293 GalR3-CNG cAMP membrane potential fluorescence; galR3 body fused to GalR1 C-terminus; inhibition, % at 3 µM; hit rate 0.44% among 360,000; AID 651719;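 active means inhibition above the screen-wide average plus 3 SD, cut at about 13% in these data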;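 further: forskolin and galanin both at EC90 stimulate the cells; cAMP rise reported by CNG channel membrane potential dye signal; 0% = forskolin plus galanin with DMSO and 100% = forskolin alone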
Target sequence (O60755 1-299 limits assumed): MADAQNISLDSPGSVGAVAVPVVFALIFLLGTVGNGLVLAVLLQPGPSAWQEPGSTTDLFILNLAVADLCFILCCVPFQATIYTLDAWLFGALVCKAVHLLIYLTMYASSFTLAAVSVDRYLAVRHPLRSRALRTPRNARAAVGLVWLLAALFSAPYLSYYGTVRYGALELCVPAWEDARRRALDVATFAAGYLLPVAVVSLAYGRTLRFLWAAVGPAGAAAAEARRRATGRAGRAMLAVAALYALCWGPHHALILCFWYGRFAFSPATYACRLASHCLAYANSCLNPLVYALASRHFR
NR2E3 ag-2 = activates human photoreceptor nuclear receptor NR2E3 | Q9Y5X4 | GST-NR2E3/biotin-RetCOR TR-FRET, 1536-well | inhibition of corepressor binding, % at 4.78 µM | hit rate 0.12% among 320,000;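 active means percent inhibition above the cutoff of mean plus 3 SD of all tested compounds, set per screening campaign, cut at about 20% in these data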;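 further: 0% = DMSO wells and 100% = biotin wells as full block of FRET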
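Material – GST-tagged NR2E3 plus biotinylated RetCOR corepressor · Quantity – NR2E3 fusion 1.35 nM · Times – 5 h incubation at 4 °C · Medium – pH 7.5 Tris-based buffer · Technique – TR-FRET, Eu(K)-anti-GST donor, streptavidin-D2 acceptor, ex 340, em 617/671 nm · Benchmarks – high control biotin, low control 0.6% DMSO · Format – 1536-well plates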
NR2F2 inh = blocks human COUP-TFII nuclear receptor | inhibition, % at 8.6 µM | hit rate 0.7% among 370,000 | HEK293T NGFI-A luciferase reporter, luminescence | P24468;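 active means inhibition above a per-plate cutoff, mean inhibition of test wells between control levels plus 3 SD, cut at about 38% in these data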;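 further: cells cotransfected with COUP-TFII expression vector driving the NGFI-A reporter; 0% = median of COUP-TF2 test wells and 100% = reporter-only cells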
SMARCA2 conf = SMARCA2 activation, confirmation screen | activation, % at 9.1 µM | AID 652260 | MG213 cells, MMTV-luciferase with dexamethasone, luminescence, overnight; MG213 cells expressing E1A, Rb sequestered; DMSO wells 0%, reference activator 100% | hit rate 30% among 3,500 | shares compounds with SMARCA2 activ;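 active means activation above its plate's cutoff, the mean activation of tested wells plus 3 SD, cut at about 7.9% in these data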
GAL4-VP16 Luc = GAL4-VP16 reporter activation counter-screen; HEK293 GAL4-VP16 pG5luc reporter, luciferase luminescence; scaled: DMSO wells 0%, SAHA wells 100%; activation, % at 9.1 µM; shares compounds with SMARCA2 activ; AID 686939; hit rate 41% among 3,500;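 active means activation above the solvent-only control well mean plus 3 SD, averaged across control plates, cut at about 5.2% in these data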
* marks the source's active call; other numbers are inactive results; . = not tested or not shown.

SMILES | SMARCA2 activ | NR2E3 ag-1 | GalR3 antag | NR2E3 ag-2 | NR2F2 inh | SMARCA2 conf | GAL4-VP16 Luc
C/C(=N/NC(=O)c1ccco1)c1ccc(NC(=O)c2ccc(Br)o2)cc1 | 9.5* | -109.3 | -3.2 | -2.8 | -28.2 | 1.7 | 9.7*
CCS(=O)(=O)Nc1ccc2c(c1)C(=O)N(C)[C@@H]1CC[C@H](CC(=O)NCCCN3CCOCC3)O[C@H]1CO2 | -3.5 | . | . | . | -25.1 | . | .
CN(C)NC1=CC(=[N+]2CCCC2)CC(C)(C)C1 | -0.3 | -7.7 | -4.3 | -0.2 | -13.8 | . | .
Nc1nc(Nc2ccccc2F)nc(NCc2ccco2)c1[N+](=O)[O-] | 12.8* | -17.6 | 0.8 | -1.1 | -37.5 | 7.4 | 2.3
O=C(Nc1ncc(Cc2cccc(C(F)(F)F)c2)s1)C1CCCO1 (stereo not drawn) | 3.5 | -41.1 | -5.4 | 0.1 | 8.6 | . | .
O=C(CNC(=O)c1ccccc1F)c1ccccc1 | 10.4* | -115.5 | -3.7 | 0.5 | -42.6 | 5.5 | 9.6*
Cc1ccc(C=C2C=C(c3ccccc3)OC2=O)cc1 | 8.6* | -103.1 | -6.7 | . | -12.8 | -0.4 | 6.1*
COc1ccc(-c2nc(C#N)c(NCC3CCCO3)o2)cc1 (stereo not drawn) | 10.0* | -30.7 | -9.8 | 0.6 | -29.2 | 9.7* | 3.5
Cc1ccc(C(=O)/C=C/Nc2cccc(O)c2)cc1 | 2.0 | -141.7 | -3.0 | 2.3 | -3.4 | . | .
COc1ccc(C#Cc2ccc3c(c2)[C@H]2[C@H](CCN2S(=O)(=O)c2ccccc2F)[C@H](CO)N3C)cc1 | -5.2 | . | . | . | 7.0 | . | .
COc1cc2cnc(-c3ccccc3)c(-c3cc(OC)c(OC)c(OC)c3)c2cc1OC | 0.1 | -17.7 | 5.7 | 1.1 | -7.2 | . | .
COc1ccc2c3c(cccc13)C(=O)N(O)C2=O | 9.0* | 19.1 | -4.7 | -3.2 | 12.1 | 44.4* | 1.2
O=C(/C=C/Nc1ccccc1F)c1ccc(Br)cc1 | 17.5* | -143.7 | 2.2 | -0.2 | -53.0 | 3.9 | 13.8*
CN(C)c1ccc(/C=N\NC(=O)c2csnn2)cc1 | 8.4* | -47.9 | 5.7 | -3.5 | -43.1 | 14.7* | 10.2*
O=C(CSc1nnc(Cc2ccccc2)o1)NCCc1ccccc1 | 8.2* | 21.7 | -3.4 | 2.3 | 11.8 | 5.8 | -1.3
Cc1ccc(-n2nc3c(=O)n(C(C)C(=O)NCc4ccco4)nc(C)c3c2C)cc1 (stereo not drawn) | -0.9 | -2.4 | 3.1 | -2.6 | 0.6 | . | .
COc1ccccc1CNC(=O)NC1CCN(CC(=O)Nc2ccc3c(c2)OCCO3)CC1 | 7.6 | . | . | . | 2.7 | . | .
C#CCN1C(=O)[C@@](O)(c2cccn2C)c2cc(F)ccc21 | -2.5 | . | . | . | 0.2 | . | .
CCOc1ccc(S(=O)(=O)N2CCOCC2)cc1[N+](=O)[O-] | -4.3 | -6.0 | 0.3 | 4.6 | 17.3 | . | .
COc1ccc(NC(=O)c2ccc(-c3ccc(C(C)=O)cc3)o2)cn1 | 12.2* | -96.0 | -0.1 | 3.0 | -4.7 | 0.2 | 3.5
Cc1ccccc1CSCC(=O)N1CCN(c2ccccc2)CC1 | 5.5 | -68.7 | -3.5 | 4.5 | -3.7 | . | .
O=C(Nc1ccc(Cl)cc1)O[C@@H]1CC[C@@]23CCCN2C(=O)CCC[C@H]3C1 | . | . | . | . | 6.3 | . | .
CCOc1ccc(C2NC(=O)NC(C)=C2C(=O)OCc2ccccc2)cc1 (stereo not drawn) | -1.2 | 1.4 | -6.2 | 2.0 | 4.1 | . | .
COc1ccc(-c2cnc3c(NC=O)cc(-c4ccc(C(=O)N5CCOCC5)cc4)cn23)cc1OC | 12.3* | 9.0 | -7.9 | . | -3.0 | 6.2 | 2.4
c1ccc(-c2nc(-c3ccccn3)no2)cc1 | -1.9 | -106.2 | -3.2 | -1.4 | -2.4 | . | .
SMILES | SMARCA2 activ | NR2E3 ag-1 | GalR3 antag | NR2E3 ag-2 | NR2F2 inh | SMARCA2 conf | GAL4-VP16 Luc
C=C1c2cc(C)ccc2NC(=O)N1c1ccccc1 | -0.2 | -19.7 | -3.1 | 0.7 | 1.6 | . | .
Cc1nc(Nc2ccncc2)c2oc3ccccc3c2n1 | 10.2* | 1.2 | -3.9 | -3.4 | 18.4 | 19.5* | 1.5
Cc1nc(NCCc2ccccc2)sc1C(=O)N(C)C | 8.6* | -54.6 | -7.8 | -1.6 | -2.4 | 3.3 | 4.3
C=CCN(CC#CCN(C)C(=O)c1cccn1C(=O)OC(C)(C)C)Cc1ccc(OC)cc1OC | 4.4 | . | . | . | -2.7 | . | .
O=C(NCCc1c[nH]c2ccccc12)c1ccc2c(c1)ncn2C1CCCCC1 | 2.2 | . | . | . | 10.9 | . | .
Cc1ccc(Nc2cccccc2=O)cc1 | 9.3* | -54.2 | -4.0 | 1.5 | -13.2 | 7.2 | 8.4*
Cc1onc(-c2ccccc2)c1C(=O)NN=Cc1cc(Cl)cc(Cl)c1O | -4.0 | . | -5.3 | . | 8.0 | . | .
O=C(CCl)NCCCCCCCCCNC(=O)CCl | 8.8* | -16.5 | -2.5 | -2.6 | -9.3 | 7.5 | -0.9
CN(C(=O)COC(=O)c1ccc2c(c1)OCO2)C1CCCCC1 | 9.9* | 2.9 | -5.5 | . | -33.2 | 5.6 | 2.8
Cc1ccc(OCCOc2ccc(Cl)cc2Cl)c(Br)n1 | . | . | . | . | -18.7 | . | .
CCOC(=O)c1cccc(-c2c(-c3ccccc3)ncc3cc(OC)c(OC)cc23)c1 | 11.5* | -52.8 | 1.2 | -2.1 | -20.5 | 10.9* | 5.8*
O=C(Nc1ccc(-c2nc3cccnc3s2)cc1)c1ccco1 | 8.2* | -128.9 | . | 3.0 | -24.3 | 3.6 | 10.1*
COC(=O)c1cccc(OCC(C)CN2CCC(C(O)(c3ccccc3)c3ccccc3)CC2)c1 (stereo not drawn) | -4.2 | . | . | . | 3.4 | . | .
CC(C)c1ccc2[nH]c3nc(SCC(=O)N4CCOCC4)nnc3c2c1 | 9.7* | -28.1 | -5.9 | 1.8 | 3.0 | 3.7 | 5.8*
O=S(=O)(NCc1ccncc1)c1ccccc1 | -0.7 | 16.3 | -0.1 | 5.2 | 23.1 | . | .
Clc1ccc(C=Cc2ccccn2)cc1 | 19.2* | -93.9 | -5.1 | . | -48.1 | 5.8 | 8.0*
O=C(N/N=C/c1ccccn1)c1ccc(Cl)cc1 | 13.3* | -57.0 | -1.1 | -2.5 | -44.5 | -6.5 | 20.8*
CCN1C(=C(C#N)C#N)C=Cc2cc(C)ccc21 | -4.0 | -1.4 | -2.0 | 6.2 | -29.2 | . | .
CCc1ccc(NC(=O)c2ccccc2Br)cc1 | 9.9* | -72.6 | -5.3 | 0.8 | -42.2 | 4.6 | 10.1*
CNc1nc(-c2ccccn2)nnc1-c1ccccc1 | -2.8 | -22.5 | -0.2 | -4.6 | 4.3 | . | .
Cc1ccc(/C=C(\NC(=O)c2ccc(C)cc2)c2nc(=S)[nH][nH]2)cc1 | 10.3* | -48.7 | -7.4 | 0.0 | -17.3 | -1.4 | 0.7
COc1ccc(OCCSc2nc(N)cc(N)n2)cc1 | 11.2* | -99.8 | -0.8 | 1.3 | -41.1 | 8.6* | 8.5*
CC(C)C[C@H]1COc2cc(N3CCCC3)ccc2S(=O)(=O)N1C | -3.7 | . | . | . | 32.6 | . | .
C=C1c2cccc(OC)c2O[C@H](C(=O)OCC)[C@@H]1CC(CC)CCCC (stereo partly drawn) | -2.9 | 7.6 | -4.4 | . | -1.2 | . | .
